# Reference: ChEMBL document CHEMBL4819043, “1,3-Benzodioxole-based fibrate derivatives as potential hypolipidemic and hepatoprotective agents” (2021)
# The source made the active and inactive calls. No cut-off for these calls is given here.
# How the values were obtained:
# [1] = system: Mus musculus; experiment: Hypolipidemic activity in KM mouse model of Triton WR 1339-induced hyperlipidemia assessed as reduction in serum TG level at 0.362 mmol/Kg, IG administered for 1 week and measured on day 7; type: functional, organism-based; conditions: time 1.0 weeks
# [2] = system: Mus musculus; experiment: Hypolipidemic activity in KM mouse model of Triton WR 1339-induced hyperlipidemia assessed as reduction in serum TC level at 0.362 mmol/Kg, IG administered for 1 week and measured on day 7; type: functional, organism-based; conditions: time 1.0 weeks
# [3] = system: Mus musculus; experiment: Hypolipidemic activity in KM mouse model of Triton WR 1339-induced hyperlipidemia assessed as reduction in serum MDA level at 0.362 mmol/Kg, IG administered for 1 week and measured on day 7; type: functional, organism-based; conditions: time 1.0 weeks
# [4] = system: Mus musculus; experiment: Upregulation of PPAR-alpha expression in mouse model of HFD-induced hyperlipidemia at 13 mg/kg, IG by Western blot analysis; type: functional, organism-based
# Procedure, shortened: (§1)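 Hepatic PPAR-α expression measured in liver tissue of mice with high-fat-diet-induced hyperlipidemia, dosed intragastrically at 67 or 13 mg/kg. Compared with the model group. n = 6; mean ± SEM.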
# [5] = system: Mus musculus; experiment: Hypolipidemic activity in mouse model of HFD-induced hyperlipidemia assessed as reduction in serum TG level at 13 mg/kg, IG; type: functional, organism-based
# Procedure, shortened: (§2)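 Mice with high-fat-diet-induced hyperlipidemia, given 67 or 13 mg/kg intragastrically. Serum was assayed for TC, TG, HDL-C and LDL-C, for SOD, GSH-PX and MDA, for IL-6 and TNF-α, and for AST and ALT. Values were compared with the model group. n = 12 per group; mean ± SEM.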
# [6] = system: Mus musculus; experiment: Antioxidant activity in mouse model of HFD-induced hyperlipidemia assessed as increase in GSH-PX level at 13 mg/kg, IG; type: functional, organism-based; procedure, shortened: as §2
# [7] = system: Mus musculus; experiment: Hypolipidemic activity in mouse model of HFD-induced hyperlipidemia assessed as reduction in serum LDL-C level at 13 mg/kg, IG; type: functional, organism-based; procedure, shortened: as §2
# [8] = system: Mus musculus; experiment: Hepatoprotective activity against mouse model of HFD-induced hyperlipidemia assessed as decrease in AST level at 13 mg/kg, IG; type: functional, organism-based; procedure, shortened: as §2
# [9] = system: Mus musculus; experiment: Hepatoprotective activity against mouse model of HFD-induced hyperlipidemia assessed as decrease in ALT level at 13 mg/kg, IG; type: functional, organism-based; procedure, shortened: as §2
# [10] = system: Mus musculus; experiment: Hypolipidemic activity in mouse model of HFD-induced hyperlipidemia assessed as reduction in number of lipid droplets in liver at 13 mg/kg, IG by oil red-O staining based assay; type: functional, organism-based
# Procedure, shortened: (§3)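 Livers from mice with high-fat-diet-induced hyperlipidemia, dosed intragastrically at 67 or 13 mg/kg. Liver sections were stained for lipid (oil red O; Sudan III with hematoxylin, 100×), and relative hepatic lipid accumulation was quantified. Mean of six independent experiments ± SEM, compared with the model group.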
# [11] = system: Mus musculus; experiment: Hypolipidemic activity in mouse model of HFD-induced hyperlipidemia assessed as increase in serum HDL-C level at 13 mg/kg, IG relative to control; type: functional; procedure, shortened: as §2
# [12] = system: Mus musculus; experiment: Hypolipidemic activity in mouse model of HFD-induced hyperlipidemia assessed as reduction in serum TC level at 13 mg/kg, IG; type: functional, organism-based; procedure, shortened: as §2
# [13] = system: Mus musculus; experiment: Antioxidant activity in mouse model of HFD-induced hyperlipidemia assessed as decrease in MDA level at 13 mg/kg, IG; type: functional, organism-based; procedure, shortened: as §2
# [14] = system: Mus musculus; experiment: Hypolipidemic activity in KM mouse model of Triton WR 1339-induced hyperlipidemia assessed as reduction in serum TG level administered IG for 1 week and measured on day 7; type: functional, organism-based; conditions: time 1.0 weeks
# [15] = system: Mus musculus; experiment: Hypolipidemic activity in mouse model of HFD-induced hyperlipidemia assessed as increase in serum HDL-C level at 67 mg/kg, IG relative to control; type: functional; procedure, shortened: as §2
# [16] = system: Mus musculus; experiment: Hypolipidemic activity in KM mouse model of Triton WR 1339-induced hyperlipidemia assessed as reduction in serum TC level at 1.086 mmol/Kg, IG administered for 1 week and measured on day 7 relative to control; type: functional; design: scale not given: the % may be the effect or the level left; conditions: time 1 weeks
# [17] = system: Mus musculus; experiment: Antiinflammatory activity against mouse model of HFD-induced hyperlipidemia assessed as decrease in TNF-alpha level at 67 mg/kg, IG; type: functional, organism-based; procedure, shortened: as §2
# [18] = system: Mus musculus; experiment: Hypolipidemic activity in KM mouse model of Triton WR 1339-induced hyperlipidemia assessed as reduction in serum TC level at 0.362 mmol/Kg, IG administered for 1 week and measured on day 7 relative to control; type: functional; design: scale not given: the % may be the effect or the level left; conditions: time 1 weeks
# [19] = system: Mus musculus; experiment: Hepatoprotective activity against mouse model of HFD-induced hyperlipidemia assessed as decrease in ALT level at 67 mg/kg, IG; type: functional, organism-based; procedure, shortened: as §2
# [20] = system: Mus musculus; experiment: Antioxidant activity in mouse model of HFD-induced hyperlipidemia assessed as increase in GSH-PX level at 67 mg/kg, IG; type: functional, organism-based; procedure, shortened: as §2
# [21] = system: Mus musculus; experiment: Antiinflammatory activity against mouse model of HFD-induced hyperlipidemia assessed as decrease in IL-6 level at 67 mg/kg, IG; type: functional, organism-based; procedure, shortened: as §2
# [22] = system: Mus musculus; experiment: Hypolipidemic activity in KM mouse model of Triton WR 1339-induced hyperlipidemia assessed as reduction in serum TG level at 1.086 mmol/Kg, IG administered for 1 week and measured on day 7 relative to control; type: functional; design: scale not given: the % may be the effect or the level left; conditions: time 1 weeks
# [23] = system: Mus musculus; experiment: Hypolipidemic activity in mouse model of HFD-induced hyperlipidemia assessed as reduction in number of lipid droplets in liver at 67 mg/kg, IG by oil red-O staining based assay; type: functional, organism-based; procedure, shortened: as §3
# [24] = system: Mus musculus; experiment: Hypolipidemic activity in KM mouse model of Triton WR 1339-induced hyperlipidemia assessed as reduction in serum TG level at 0.121 mmol/Kg, IG administered for 1 week and measured on day 7 relative to control; type: functional; design: scale not given: the % may be the effect or the level left; conditions: time 1 weeks
# [25] = system: Mus musculus; experiment: Hypolipidemic activity in mouse model of HFD-induced hyperlipidemia assessed as reduction in serum TG level at 67 mg/kg, IG; type: functional, organism-based; procedure, shortened: as §2
# [26] = system: Mus musculus; experiment: Antioxidant activity in mouse model of HFD-induced hyperlipidemia assessed as increase in SOD level at 67 mg/kg, IG; type: functional, organism-based; procedure, shortened: as §2
# [27] = system: Mus musculus; experiment: Hypolipidemic activity in mouse model of HFD-induced hyperlipidemia assessed as reduction in serum LDL-C level at 67 mg/kg, IG; type: functional, organism-based; procedure, shortened: as §2
# [28] = system: Mus musculus; experiment: Hypolipidemic activity in mouse model of HFD-induced hyperlipidemia assessed as reduction in serum TC level at 67 mg/kg, IG; type: functional, organism-based; procedure, shortened: as §2
# [29] = system: Mus musculus; experiment: Hypolipidemic activity in KM mouse model of Triton WR 1339-induced hyperlipidemia assessed as reduction in serum TC level at 0.121 mmol/Kg, IG administered for 1 week and measured on day 7 relative to control; type: functional; design: scale not given: the % may be the effect or the level left; conditions: time 1 weeks
# [30] = system: Mus musculus; experiment: Hypolipidemic activity in KM mouse model of Triton WR 1339-induced hyperlipidemia assessed as reduction in serum TG level at 0.362 mmol/Kg, IG administered for 1 week and measured on day 7 relative to control; type: functional; design: scale not given: the % may be the effect or the level left; conditions: time 1 weeks
# [31] = system: Mus musculus; experiment: Upregulation of PPAR-alpha expression in mouse model of HFD-induced hyperlipidemia at 67 mg/kg, IG by Western blot analysis; type: functional, organism-based; procedure, shortened: as §1
# [32] = system: Mus musculus; experiment: Hypolipidemic activity in KM mouse model of Triton WR 1339-induced hyperlipidemia assessed as reduction in serum TC level administered IG for 1 week and measured on day 7 relative to control; type: functional, organism-based; conditions: time 1.0 weeks
# [33] = system: Mus musculus; experiment: Hepatoprotective activity against mouse model of HFD-induced hyperlipidemia assessed as decrease in AST level at 67 mg/kg, IG; type: functional, organism-based; procedure, shortened: as §2
# [34] = system: Mus musculus; experiment: Antioxidant activity in mouse model of HFD-induced hyperlipidemia assessed as decrease in MDA level at 67 mg/kg, IG; type: functional, organism-based; procedure, shortened: as §2
compound,measurement,setting,value
O=C(O)CCCCOc1ccc2c(c1)OCO2,Activity,[1],Active
same,Activity,[2],Active
O=C(CCCCOc1ccc2c(c1)OCO2)Oc1ccc2c(c1)OCO2,Activity,[1],Active
same,Activity,[3],Active
same,Activity,[2],Active
CCOC(=O)CCCCOc1ccc2c(c1)OCO2,Activity,[2],Active
O=C(COc1ccc2c(c1)OCO2)Oc1ccc2c(c1)OCO2,Activity,[1],Active
same,Activity,[2],Active
CCOC(=O)CCCOc1ccc2c(c1)OCO2,Activity,[1],Active
same,Activity,[2],Active
O=C(O)COc1ccc2c(c1)OCO2,Activity,[1],Active
O=C(O)CCCCCOc1ccc2c(c1)OCO2,Activity,[1],Active
same,Activity,[2],Active
O=C(CCCOc1ccc2c(c1)OCO2)Oc1ccc2c(c1)OCO2,Activity,[1],Active
same,Activity,[2],Active
CCOC(=O)CCCCCOc1ccc2c(c1)OCO2,Activity,[1],Active
same,Activity,[2],Active
CC(C)OC(=O)C(C)(C)Oc1ccc(C(=O)c2ccc(Cl)cc2)cc1 [FENOFIBRATE],Activity,[4],Active
same,Activity,[5],Active
same,Activity,[6],Active
same,Activity,[7],Active
same,Activity,[8],inactive
same,Activity,[9],inactive
same,Activity,[10],Active
same,Activity,[11],20%
same,Activity,[12],inactive
same,Activity,[13],inactive
O=C(CCCCCOc1ccc2c(c1)OCO2)Oc1ccc2c(c1)OCO2,Activity,[14],Dose-Dependent Effect
same,Activity,[15],15%
same,Activity,[16],70.1%
same,Activity,[17],Active
same,Activity,[1],Active
same,Activity,[18],67.3%
same,Activity,[19],Active
same,Activity,[20],Active
same,Activity,[21],Active
same,Activity,[22],74.1%
same,Activity,[23],Active
same,Activity,[24],10.4%
same,Activity,[25],Active
same,Activity,[26],Active
same,Activity,[27],Active
same,Activity,[3],Active
same,Activity,[28],Active
same,Activity,[29],14.3%
same,Activity,[2],Active
same,Activity,[30],68.8%
same,Activity,[31],Active
same,Activity,[32],Dose-Dependent Effect
same,Activity,[33],Active
same,Activity,[34],Active
CCOC(=O)COc1ccc2c(c1)OCO2,Activity,[2],Active
